Test results reported in ChEMBL document CHEMBL1926564, “Design, synthesis and biological activity of original pyrazolo-pyrido-diazepine, -pyrazine and -oxazine dione derivatives as novel dual Nox4/Nox1 inhibitors” (Bioorg Med Chem, 2011).

Experiments:
[1] = Lipophilicity, log D of the compound at pH 7.4; type: physicochemical; conditions: buffer
[2] = Efflux ratio of apparent permeability across human Caco2 cells at 10 uM after 2 hrs; type: ADME, cell-based; conditions: Caco-2
In short: (§1)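 Caco-2 monolayers grown 20 days, TEER >800 ohm·cm². Compound 10 µM final in HBSS pH 6.5 (1% DMSO), dosed apical (A→B) or basolateral (B→A), 2 h at 37 °C; both compartments sampled, LC–MS/MS cassette analysis with 5-point calibration.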

[3] = AUC (infinity) in Sprague-Dawley rat at 10 mg/kg, po; type: ADME, organism-based; set-up: dose 10 mg/kg, route oral, time infinity; conditions: plasma
In short: (§2)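 Rats in two groups of three: 5 mg/kg iv in EDPW (10% EtOH, 10% DMA, 30% PG, 50% water) or 10 mg/kg oral in aqueous 0.5% CMC/0.25% Tween 20. Carotid arterial cannula blood sampled up to 24 h. Plasma levels by LC/MS/MS (LLOQ 1.00 ng/mL); noncompartmental analysis.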

[4] = Clearance in Sprague-Dawley rat liver microsomes assessed per mg of protein at 0.5 uM; type: ADME, Microsome; conditions: read-out: CLH
In short: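 Pooled rat (male Sprague Dawley) or human (mixed-sex) liver microsomes at 0.5 mg/mL final, 0.1 M phosphate pH 7.4, compound 0.5 µM final, 0.25% DMSO, 37 °C; 1 mM NADPH starts reaction. Sampled 0–45 min, methanol quench with internal standard, LC/MS-MS; intrinsic clearance from compound loss.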

[5] = Clearance in Sprague-Dawley rat at 10 mg/kg, po; type: ADME, organism-based; set-up: dose 10 mg/kg, route oral; conditions: in vivo; in short: as §2
[6] = Half life in Sprague-Dawley rat at 10 mg/kg, po; type: ADME, organism-based; set-up: dose 10 mg/kg, route oral; conditions: in vivo; in short: as §2
[7] = Apparent permeability across human Caco2 cells at 10 uM after 2 hrs; type: ADME, cell-based; conditions: Caco-2; in short: as §1
[8] = Cmax in Sprague-Dawley rat at 5 mg/kg, iv; type: ADME, organism-based; set-up: dose 5 mg/kg, route intravenous; conditions: in vivo; in short: as §2
[9] = AUC (infinity) in Sprague-Dawley rat at 5 mg/kg, iv; type: ADME, organism-based; set-up: time infinity, dose 5 mg/kg, route intravenous; conditions: plasma; in short: as §2
NADPH oxidase 5 = molecular target: T1, NADPH oxidase 5 (Homo sapiens, UniProt Q96PH1); assay: Antagonist activity at human NOX5 assessed as inhibition of ROS production after 20 mins by cell-free amplex red assay; type: functional
T1 sequence (Q96PH1 whole entry): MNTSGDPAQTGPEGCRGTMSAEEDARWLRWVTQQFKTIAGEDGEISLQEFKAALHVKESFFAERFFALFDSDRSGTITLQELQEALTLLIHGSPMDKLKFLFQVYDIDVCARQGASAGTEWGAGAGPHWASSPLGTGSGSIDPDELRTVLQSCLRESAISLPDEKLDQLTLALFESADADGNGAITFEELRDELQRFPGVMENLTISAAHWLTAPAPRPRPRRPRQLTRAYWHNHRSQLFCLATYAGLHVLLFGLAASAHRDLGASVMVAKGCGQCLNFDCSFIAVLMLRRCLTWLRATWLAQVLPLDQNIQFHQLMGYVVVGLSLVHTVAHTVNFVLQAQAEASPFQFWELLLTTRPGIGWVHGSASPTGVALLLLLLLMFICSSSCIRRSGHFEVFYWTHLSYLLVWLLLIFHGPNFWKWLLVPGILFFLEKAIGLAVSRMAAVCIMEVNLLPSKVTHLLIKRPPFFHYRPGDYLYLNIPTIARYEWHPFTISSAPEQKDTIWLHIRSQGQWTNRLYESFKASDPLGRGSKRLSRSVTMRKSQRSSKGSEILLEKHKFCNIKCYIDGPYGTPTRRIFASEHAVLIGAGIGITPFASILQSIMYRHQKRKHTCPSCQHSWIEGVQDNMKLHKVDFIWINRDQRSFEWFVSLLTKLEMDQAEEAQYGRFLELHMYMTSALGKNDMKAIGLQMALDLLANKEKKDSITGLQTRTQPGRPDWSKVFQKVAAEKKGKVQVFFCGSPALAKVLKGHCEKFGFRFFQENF
In short: (§3)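 Membranes from tetracycline-induced (24 h) Nox-expressing cells or human PMN (Nox2), sucrose-gradient purified; or xanthine oxidase. Incubated in PBS with Amplex Red, HRP and cofactors; NADPH (Nox) or xanthine starts ROS. Compound 1 nM–100 µM, 20 min at 37 °C, plate-reader. Background without membranes or agonist. Ki by Cheng-Prusoff; mean of ≥3 experiments in triplicate.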

[10] = Fraction unbound in rat plasma containing 50% plasma protein; type: ADME, cell-free
In short: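 Rat plasma protein binding in 50% plasma; fraction unbound reported.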

NADPH oxidase 4 = molecular target: T2, NADPH oxidase 4 (Homo sapiens, UniProt Q9NPH5); assay: Antagonist activity at human NOX4 expressed in CHO cell membrane coexpressing tetracylin repressor assessed as inhibition of ROS production after 20 mins by cell-free amplex red assay; type: functional; conditions: in the assay text read “HEK293 cell membrane” for “CHO cell membrane”; in short: as §3
T2 sequence (Q9NPH5 whole entry): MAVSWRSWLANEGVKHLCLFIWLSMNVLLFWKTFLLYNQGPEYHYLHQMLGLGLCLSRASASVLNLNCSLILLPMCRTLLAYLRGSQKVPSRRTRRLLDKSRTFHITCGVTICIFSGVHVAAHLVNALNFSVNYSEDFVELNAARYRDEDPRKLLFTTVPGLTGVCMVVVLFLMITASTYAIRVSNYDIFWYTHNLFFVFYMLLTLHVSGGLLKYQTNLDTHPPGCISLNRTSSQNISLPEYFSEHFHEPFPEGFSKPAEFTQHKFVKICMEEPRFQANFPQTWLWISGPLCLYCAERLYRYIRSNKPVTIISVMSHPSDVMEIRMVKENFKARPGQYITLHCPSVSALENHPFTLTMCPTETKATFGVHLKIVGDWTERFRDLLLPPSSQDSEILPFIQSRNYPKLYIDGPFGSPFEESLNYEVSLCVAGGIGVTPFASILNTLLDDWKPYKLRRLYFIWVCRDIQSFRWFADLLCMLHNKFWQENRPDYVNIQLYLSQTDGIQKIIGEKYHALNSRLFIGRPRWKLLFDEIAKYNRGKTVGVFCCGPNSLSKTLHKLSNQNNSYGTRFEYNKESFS

[11] = Clearance in Sprague-Dawley rat at 5 mg/kg, iv; type: ADME, organism-based; set-up: dose 5 mg/kg, route intravenous; conditions: in vivo; in short: as §2
[12] = Half life in Sprague-Dawley rat at 5 mg/kg, iv; type: ADME, organism-based; set-up: dose 5 mg/kg, route intravenous; conditions: in vivo; in short: as §2
[13] = Tmax in Sprague-Dawley rat at 10 mg/kg, po; type: ADME, organism-based; set-up: dose 10 mg/kg, route oral; conditions: in vivo; in short: as §2
[14] = Oral bioavailability in Sprague-Dawley rat at 10 mg/kg; type: ADME, organism-based; conditions: in vivo; in short: as §2
[15] = Cmax in Sprague-Dawley rat at 10 mg/kg, po; type: ADME, organism-based; set-up: dose 10 mg/kg, route oral; conditions: in vivo; in short: as §2
[16] = Volume of distribution at steady state in Sprague-Dawley rat at 5 mg/kg, iv; type: ADME, organism-based; set-up: dose 5 mg/kg, route intravenous; conditions: in vivo, read-out: Vdss; in short: as §2

| SMILES | logD [1] | efflux ratio at 2 h, 10 µM [2] | AUC(0-inf) [3] [ng·h/mL] | microsomal CLint at 0.5 µM [4] [µL/min/mg] | CL/F [5] [mL/min/kg] | half-life [6] [h] | Papp at 2 h, 10 µM [7] [×10⁻⁶ cm/s] | Cmax [8] [ng/mL] | AUC(0-inf) [9] [ng·h/mL] | Ki (NADPH oxidase 5) [nM] | fraction unbound [10] | Ki (NADPH oxidase 4) [nM] | clearance [11] [mL/min/kg] | half-life [12] [h] | Tmax [13] [h] | bioavailability [14] [%] | Cmax [15] [ng/mL] | Vd [16] [L/kg] |
| --- | --- | --- | --- | --- | --- | --- | --- | --- | --- | --- | --- | --- | --- | --- | --- | --- | --- | --- |
| Cl.O=c1c2c3n(c(=O)cc2[nH]n1-c1ccccc1Cl)CCCN(Cc1ccccn1)C3 | 1.1 | 10.1 | 9900 | 27.5 | 17 | 3.63 | 1.8 | 21800 | 11800 | 543 | 0.026 | 67 | 7.67 | 5.62 | 0.25 | 42 | 11300 | 0.47 |
| Cl.O=c1c2c3n(c(=O)cc2[nH]n1-c1ccccc1Cl)CCCN(Cc1ccccc1)C3 | 2.23 | 0.48 | 41400 | 64 | 4.33 | 2.37 | 42.2 | 42300 | 39300 | 414 | 0.12 | 72 | 2.17 | 2.71 | 0.33 | 53 | 14900 | 0.28 |
